Key:
Format in all cases: cell-based
WASF3 = experiment: Western blotting of WASF3 complex protein levels; conditions: MDA-MB-231 and Hs578T cells, western blot; Figure 4e
MDA-MB-231 cells [1] = experiment: Cell proliferation assay; conditions: MDA-MB-231, NSC23766 treatment; Supplementary Figure 4
WASF3 complex = WASF3 complex (Homo sapiens, UniProt Q7L576); experiment: Immunoprecipitation of the WASF3 complex; conditions: IP of WASF3 from MDA-MB-231 cells, Figure 4f
Hs578T cells [2] = experiment: Transwell invasion assay; conditions: dose series, Figure 4d
Hs578T cells [3] = experiment: Cell proliferation assay; conditions: NSC23766 treatment, Supplementary Figure 4
MDA-MB-231 cells [4] = experiment: Transwell invasion assay
Procedure, shortened: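 MDA-MB-231 breast cancer cells were obtained from ATCC and verified by SNP-CGH for characteristic cytogenetic changes. The panel included empty-vector parental cells and cells overexpressing full-length human NCKAP1 from a lentiviral vector. Cells were exposed to the RAC1-inhibitor test compound, with a dose series in one set. Invasion was read out in Transwell invasion assays run as previously described.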

Sequence of WASF3 complex (Q7L576 whole entry, one chain of several): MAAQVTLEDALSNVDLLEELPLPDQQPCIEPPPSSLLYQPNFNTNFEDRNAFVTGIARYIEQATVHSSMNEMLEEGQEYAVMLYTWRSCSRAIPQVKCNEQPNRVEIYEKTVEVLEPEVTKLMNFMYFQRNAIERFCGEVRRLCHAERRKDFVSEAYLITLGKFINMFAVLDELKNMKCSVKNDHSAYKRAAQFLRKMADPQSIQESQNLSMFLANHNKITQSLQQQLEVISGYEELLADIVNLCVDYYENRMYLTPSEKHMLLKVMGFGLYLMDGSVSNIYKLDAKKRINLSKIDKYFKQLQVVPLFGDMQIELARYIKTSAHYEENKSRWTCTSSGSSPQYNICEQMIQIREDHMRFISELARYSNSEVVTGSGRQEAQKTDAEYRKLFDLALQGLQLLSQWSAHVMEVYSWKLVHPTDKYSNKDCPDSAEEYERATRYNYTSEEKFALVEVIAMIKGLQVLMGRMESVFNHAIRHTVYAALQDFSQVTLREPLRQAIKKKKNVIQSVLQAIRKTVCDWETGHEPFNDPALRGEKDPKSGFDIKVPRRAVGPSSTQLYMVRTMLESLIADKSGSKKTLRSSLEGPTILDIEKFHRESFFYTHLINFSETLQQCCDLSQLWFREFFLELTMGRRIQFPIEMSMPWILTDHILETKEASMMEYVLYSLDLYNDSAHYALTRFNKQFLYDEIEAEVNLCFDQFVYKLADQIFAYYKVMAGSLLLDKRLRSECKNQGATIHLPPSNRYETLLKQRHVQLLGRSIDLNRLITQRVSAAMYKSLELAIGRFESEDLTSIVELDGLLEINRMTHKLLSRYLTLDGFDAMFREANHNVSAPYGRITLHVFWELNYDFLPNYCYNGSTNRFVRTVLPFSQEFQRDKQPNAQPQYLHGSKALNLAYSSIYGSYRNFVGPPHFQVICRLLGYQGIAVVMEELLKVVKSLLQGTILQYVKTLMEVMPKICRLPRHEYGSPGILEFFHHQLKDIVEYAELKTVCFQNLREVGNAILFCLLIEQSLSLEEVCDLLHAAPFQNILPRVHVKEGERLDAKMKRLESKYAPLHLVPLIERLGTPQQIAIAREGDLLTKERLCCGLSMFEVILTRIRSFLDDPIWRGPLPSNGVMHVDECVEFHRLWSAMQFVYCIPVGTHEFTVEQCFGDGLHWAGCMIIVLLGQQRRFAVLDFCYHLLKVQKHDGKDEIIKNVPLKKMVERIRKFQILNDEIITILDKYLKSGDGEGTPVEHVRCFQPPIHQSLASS

RAC1 binding to the WASF3 complex (WASF3 complex; high dose 50 µM): significantly inhibited
WASF3 phosphorylation (WASF3 complex; high dose 50 µM): significantly inhibited
SMILES: CCN(CC)CCCC(C)Nc1nc(C)cc(Nc2ccc3nc(C)cc(N)c3c2)n1 (stereo not shown) [NSC23766]
protein levels of WASF3, NCKAP1 and RAC1 (WASF3): does not affect protein levels of either WASF3, NCKAP1 or RAC1
effect on cell proliferation (MDA-MB-231 cells [1]): without affecting cell proliferation
engagement of NCKAP1 with the WASF3 complex (WASF3 complex): does not disrupt engagement of NCKAP1 with the WASF3 complex
effect on invasion (Hs578T cells [2]): dose-dependent reduction in invasion
effect on cell proliferation (Hs578T cells [3]): without affecting cell proliferation
effect on invasion (MDA-MB-231 cells [4]; MDA-MB-231, dose series, Figure 4d): dose-dependent reduction in invasion
effect on invasion (MDA-MB-231 cells [4]; MDA-MB-231 cells overexpressing NCKAP1, Transwell, Figure 4h): significant reduction in invasion
effect on invasion (MDA-MB-231 cells [4]; MDA-MB-231 parental cells containing the empty vector (EV), Transwell, Figure 4h): significant reduction in invasion

From PMC5010469 (Cancer research, 2016)
